Data from ChEMBL document CHEMBL2417469, “Synthesis of novel analogs of 2-pyrazoline obtained from [(7-chloroquinolin-4-yl)amino]chalcones and hydrazine as potential antitumor and antimalarial agents” (Eur J Med Chem, 2013).
≈ marks a conversion by molar mass, not a printed value.

Legend:
[1] = tested on: NCI-H460; test: Cytotoxicity against human NCI-H460 cells after 48 hrs by SRB assay; format: functional; details: NCI-H460, 48 h
Outline: (§1)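 NCI 60-cell-line screen. Cells preincubated 24 h at 37 °C, 5% CO2; time-zero plates TCA-fixed. Compounds dissolved in DMSO and tested at five concentrations (100, 10, 1.0, 0.1, 0.01 µM) for 48 h continuous exposure. Adherent cells fixed with cold TCA (10% final), then SRB stained; absorbance at 515 nm. GI50, TGI and LC50 calculated from growth relative to time-zero and untreated controls.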

[2] = tested on: HT-29; test: Cytotoxicity against human HT-29 cells after 48 hrs by SRB assay; format: functional; details: HT-29, 48 h; outline: as §1
[3] = tested on: CAKI-1; test: Cytotoxicity against human Caki1 cells after 48 hrs by SRB assay; format: functional; details: CAKI-1, 48 h; outline: as §1
[4] = tested on: OVCAR-5; test: Cytotoxicity against human OVCAR5 cells after 48 hrs by SRB assay; format: functional; details: OVCAR-5, 48 h; outline: as §1
[5] = tested on: Plasmodium falciparum; test: Antimalarial activity against Plasmodium falciparum NF54 infected in human serum after 48 hrs by fluorometric method; format: functional, organism-based
Outline: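 Asynchronous P. falciparum NF54 cultures at 1.5–2% parasitemia, 5% hematocrit in RPMI with 10% human serum; equal volumes of parasite suspension and compound dilutions (from 100 µg/mL stock) incubated 48 h, 37 °C, 90% N2/5% CO2/5% O2. DNA extracted with proteinase K lysis, stained with ethidium bromide; fluorescence-based viability vs compound-free control. IC50 by Probit; triplicate.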

[6] = tested on: SR; test: Cytotoxicity against human SR cells after 48 hrs by SRB assay; format: functional
Outline: (§2)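 NCI 60-cell screen. Cells grew 24 h (37 °C, 5% CO2) before compound was added. Compounds were in DMSO and diluted in medium with gentamicin, then tested at five levels (100, 10, 1.0, 0.1, 0.01 µM) with 48 h continuous exposure. Adherent cells were fixed with TCA (10% final) and stained with 0.4% SRB, absorbance read at 515 nm. A time-zero plate was included. LC50 is the concentration giving 50% loss of protein relative to time zero.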

[7] = tested on: SF-539; test: Cytotoxicity against human SF539 cells after 48 hrs by SRB assay; format: functional; details: SF-539, 48 h; for CC50: read-out: LC50 (the source's name); outline: as §1
[8] = tested on: Plasmodium falciparum; test: Antimalarial activity against Plasmodium falciparum NF54 infected in human serum at 20 ug/ml after 48 hrs by fluorometric method; format: functional
Outline: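 Asynchronous P. falciparum NF54 at 1.5–2% parasitemia, 5% hematocrit in RPMI with 10% human serum, exposed 48 h at 37 °C under 90% N2/5% CO2/5% O2 at the stated concentration; parasite DNA stained with ethidium bromide after proteinase K lysis; viability % = (Flu treated − medium)/(Flu untreated − medium) ×100; triplicate.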

[9] = tested on: HCT-15; test: Cytotoxicity against human HCT15 cells after 48 hrs by SRB assay; format: functional; details: HCT-15, 48 h; outline: as §1
[10] = tested on: ACHN; test: Cytotoxicity against human ACHN cells after 48 hrs by SRB assay; format: functional; details: for CC50: read-out: LC50 (the source's name); outline: as §1
[11] = tested on: SK-OV-3; test: Cytotoxicity against human SKOV3 cells after 48 hrs by SRB assay; format: functional; details: SK-OV-3, 48 h; outline: as §1
[12] = tested on: MDA-MB-468; test: Cytotoxicity against human MDA-MB-468 cells after 48 hrs by SRB assay; format: functional; details: MDA-MB-468, 48 h; outline: as §1
[13] = tested on: NCI-H322M; test: Cytotoxicity against human NCI-H322M cells after 48 hrs by SRB assay; format: functional; outline: as §1
[14] = tested on: MCF7; test: Cytotoxicity against human MCF7 cells after 48 hrs by SRB assay; format: functional; details: MCF7, 48 h; for CC50: read-out: LC50 (the source's name); outline: as §1
[15] = tested on: SF-268; test: Cytotoxicity against human SF268 cells after 48 hrs by SRB assay; format: functional; details: SF-268, 48 h; outline: as §1
[16] = tested on: NCI/ADR-RES; test: Cytotoxicity against human NCI/ADR-RES cells after 48 hrs by SRB assay; format: functional; details: for CC50: read-out: LC50 (the source's name); outline: as §1
[17] = tested on: IGROV-1; test: Cytotoxicity against human IGROV1 cells after 48 hrs by SRB assay; format: functional; details: IGROV-1, 48 h; outline: as §1
[18] = tested on: HL-60(TB); test: Cytotoxicity against human HL-60(TB) cells after 48 hrs by SRB assay; format: functional; details: HL-60, 48 h; for CC50: read-out: LC50 (the source's name); outline: as §1
[19] = Cytotoxicity against human EKVX cells after 48 hrs by SRB assay; format: functional; outline: as §1
[20] = Toxicity in RBC (unknown origin) assessed as hemolysis after 48 hrs at 20 to 80 ug/ml by spectrophotometry; format: cell-based, Erythrocyte; details: red blood cells (RBC); read-out: Activity
Outline: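 Red blood cells at 5% hematocrit in RPMI 1640 exposed to 20, 40 and 80 µg/mL for 48 h at 37 °C; free hemoglobin read spectrophotometrically at 542 nm.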

[21] = tested on: SW-620; test: Cytotoxicity against human SW620 cells after 48 hrs by SRB assay; format: functional; details: SW-620, 48 h; outline: as §2
[22] = tested on: BT-549; test: Cytotoxicity against human BT549 cells after 48 hrs by SRB assay; format: functional; details: BT-549, 48 h; outline: as §1
[23] = tested on: Hs-578T; test: Cytotoxicity against human Hs578T cells after 48 hrs by SRB assay; format: functional; outline: as §1
[24] = tested on: OVCAR-8; test: Cytotoxicity against human OVCAR8 cells after 48 hrs by SRB assay; format: functional; details: OVCAR-8, 48 h; outline: as §1
[25] = tested on: U-251; test: Cytotoxicity against human U251 cells after 48 hrs by SRB assay; format: functional; details: U-251, 48 h; for CC50: read-out: LC50 (the source's name); outline: as §2
[26] = tested on: RXF 393; test: Cytotoxicity against human RXF393 cells after 48 hrs by SRB assay; format: functional; details: RXF 393, 48 h; outline: as §1
[27] = tested on: K562; test: Cytotoxicity against human K562 cells after 48 hrs by SRB assay; format: functional; details: K562, 48 h; outline: as §1

CC(=O)N1N=C(c2ccc(Nc3ccnc4cc(Cl)ccc34)cc2)CC1c1ccc(Cl)cc1 (stereo not drawn)
GI50 [1]: > 100 µM | LC50 [1]: > 100 µM | GI50 [2]: 5.4 µM | LC50 [2]: > 100 µM | GI50 [3]: > 100 µM | LC50 [3]: > 100 µM | GI50 [4]: > 100 µM | LC50 [4]: > 100 µM | IC50 [5]: 54.6 µg/mL (≈ 115 µM) | GI50 [6]: 0.61 µM | LC50 [6]: > 100 µM | GI50 [7]: > 100 µM | CC50 [7]: > 100 µM | inhibition at 20 µg/mL [8]: 32.9% | GI50 [9]: 3.33 µM | LC50 (concentration killing 50% of cells relative to time zero) [9]: > 100 µM | GI50 [10]: 3.96 µM | CC50 [10]: > 100 µM | GI50 [11]: > 100 µM | LC50 (concentration killing 50% of cells) [11]: > 100 µM | GI50 [12]: 2.41 µM | LC50 [12]: > 100 µM | GI50 [13]: > 100 µM | LC50 (50% lethal concentration) [13]: > 100 µM | GI50 [14]: 4.04 µM | CC50 [14]: > 100 µM | GI50 [15]: 9.1 µM | LC50 [15]: > 100 µM | GI50 [16]: 3.04 µM | CC50 [16]: > 100 µM | GI50 [17]: > 100 µM | LC50 (concentration killing 50% of cells relative to time zero) [17]: > 100 µM | GI50 [18]: 3.56 µM | CC50 [18]: > 100 µM | LC50 [19]: > 100 µM | hemolysis at 48 h [20]: 3.4% | GI50 [21]: 100 µM | LC50 [21]: > 100 µM | GI50 [22]: 5.4 µM | LC50 (50% net cell kill vs time zero) [22]: > 100 µM | GI50 [23]: > 100 µM | LC50 (50% net cell kill) [23]: > 100 µM | GI50 [24]: > 100 µM | LC50 (50% net cell kill) [24]: > 100 µM | GI50 [25]: > 100 µM | CC50 [25]: > 100 µM | GI50 [26]: 5.07 µM | LC50 (concentration killing 50% of cells) [26]: > 100 µM

O=CN1N=C(c2ccc(Nc3ccnc4cc(Cl)ccc34)cc2)CC1c1ccc(Cl)cc1 (stereo not drawn)
GI50 [1]: 0.59 µM | LC50 [1]: > 100 µM | GI50 [2]: 0.41 µM | LC50 [2]: > 100 µM | GI50 [3]: 0.41 µM | LC50 [3]: > 100 µM | GI50 [4]: 6.46 µM | LC50 [4]: > 100 µM | GI50 [6]: 0.32 µM | LC50 [6]: > 100 µM | GI50 [7]: 0.58 µM | CC50 [7]: > 100 µM | inhibition at 20 µg/mL [8]: 1.1% | GI50 [9]: 0.58 µM | LC50 (concentration killing 50% of cells relative to time zero) [9]: > 100 µM | GI50 [10]: 1 µM | CC50 [10]: > 100 µM | GI50 [11]: 0.57 µM | LC50 (concentration killing 50% of cells) [11]: > 100 µM | GI50 [12]: 0.32 µM | LC50 [12]: > 100 µM | GI50 [13]: > 100 µM | LC50 (50% lethal concentration) [13]: > 100 µM | GI50 [14]: 0.48 µM | CC50 [14]: > 100 µM | GI50 [15]: 0.85 µM | LC50 [15]: > 100 µM | GI50 [16]: 0.36 µM | CC50 [16]: > 100 µM | GI50 [17]: 5.01 µM | LC50 (concentration killing 50% of cells relative to time zero) [17]: > 100 µM | GI50 [18]: 0.38 µM | CC50 [18]: > 100 µM | LC50 [19]: > 100 µM | GI50 [21]: 0.48 µM | LC50 [21]: > 100 µM | GI50 [22]: 4.77 µM | LC50 (50% net cell kill vs time zero) [22]: > 100 µM | GI50 [23]: 3.93 µM | LC50 (50% net cell kill) [23]: > 100 µM | GI50 [24]: 3.22 µM | LC50 (50% net cell kill) [24]: > 100 µM | GI50 [25]: 0.51 µM | CC50 [25]: > 100 µM | GI50 [26]: 1.88 µM | LC50 (concentration killing 50% of cells) [26]: > 100 µM

COc1cccc2c1C(=O)c1c(O)c3c(c(O)c1C2=O)C[C@@](O)(C(=O)CO)C[C@@H]3O[C@H]1C[C@H](N)[C@H](O)[C@H](C)O1 [DOXORUBICIN]
GI50 [1]: 0.02 µM | GI50 [2]: 0.12 µM | GI50 [3]: 0.95 µM | GI50 [4]: 0.41 µM | GI50 [6]: 0.03 µM | GI50 [7]: 0.12 µM | CC50 [7]: 27.2 µM | GI50 [27]: 0.19 µM | GI50 [9]: 6.46 µM | GI50 [10]: 0.08 µM | CC50 [10]: 100 µM | GI50 [11]: 0.22 µM | GI50 [12]: 0.05 µM | GI50 [13]: 0.54 µM | GI50 [14]: 0.03 µM | CC50 [14]: 51.3 µM | GI50 [15]: 0.1 µM | GI50 [16]: 7.16 µM | CC50 [16]: 100 µM | GI50 [17]: 0.17 µM | GI50 [18]: 0.12 µM | GI50 [19]: 0.41 µM | GI50 [21]: 0.09 µM | GI50 [22]: 0.23 µM | GI50 [23]: 0.33 µM | GI50 [24]: 0.1 µM | GI50 [25]: 0.04 µM | CC50 [25]: 30.6 µM | GI50 [26]: 0.1 µM
